Source: PubChem BioAssay (several laboratories)
The entries come from a sample that favours hits as a whole.
XBP1 UPR activ – adaptive UPR (XBP1) activation. CHO-XBP1 luciferase reporter, IRE1-XBP1 UPR activation, luminescence; percent of tunicamycin response, DMSO as zero. activation, % at 20 µM. 330,000 compounds, 0.33% hits. AID 463104;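 active means versus positive control, 20 µM dose yields 30% or more activation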;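 further: 100% = tunicamycin at 10 µg/mL and 0% = DMSO only wells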
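Assay system: IRE1-XBP1 luciferase reporter CHO line. Input: 1000 cells/well. Buffer or medium: F12 with 10% serum. Doses: 20 µM, 1% DMSO. Times: overnight seeding at 37 °C, 6 h compound treatment at 37 °C. Technique: Steady-Glo luciferase glow luminescence, 10 min after reagent addition.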
Jurkat NFkB inh – inhibitors of the PMA/ionomycin-induced NF-kB reporter in Jurkat cells; inhibition, % at 4 µM; 330,000 compounds, 0.53% hits; PMA/ionomycin-induced NF-kB luciferase reporter, luminescence; in the data active means inhibition above about 50%
697 NFkB inh – lowers PMA/ionomycin-induced NF-kB signal in 697 B cells | inhibition, % at 4 µM | 697 B-cell NF-kB luciferase reporter, 16 h | 330,000 compounds, 0.33% hits; in the data active means inhibition above about 35%
CHOP inhibitor – CHOP inhibition in unfolded protein response. 220,000 compounds, 3.8% hits. inhibition, % at 10 µM. CHO-K1 CHOP-promoter luciferase, tunicamycin-induced, 15-18 h;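 active means compounds that reduced the stress-induced luciferase reporter signal by more than about 70% of percent inhibition, limit read from the data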;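 further: 0% = tunicamycin plus vehicle and 100% = wells without tunicamycin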
CHOP UPR activ – apoptotic UPR (CHOP) activation | CHO-CHOP luciferase reporter, luminescence; percent of tunicamycin response over DMSO baseline | activation, % at 10 µM | 330,000 compounds, 0.34% hits | AID 449763;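 active means at 10 µM dose, activation of 40% or more, normalized to positive control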;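 further: 100% = tunicamycin at 10 µg/mL and 0% = DMSO alone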
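assay system = CHO CHOP reporter cells | amount = 500 CHO-CHOP cells per well | buffer or medium = F12 with 10% FBS | incubation = 16-18 h cell attachment, then 6 h compound exposure, 37 °C | detection = luminescence read with Steady-Glo | read-out = percent activation relative to tunicamycin control | controls = tunicamycin high control, DMSO low control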
* hit, by the source's call.

How did Cc1ccc(S(N)(=O)=O)cc1NC(=O)/C=C/c1ccc2c(c1)OCO2 do in these assays?
XBP1 UPR activ: -3.1; Jurkat NFkB inh: 0.4; 697 NFkB inh: 9.9; CHOP inhibitor: 1.6; CHOP UPR activ: 1.3

What do the screens show for `O=C(CN1CCN(CC(=O)Nc2ccccc2Cc2ccccc2)CC1)Nc1ccccc1Cl`?
XBP1 UPR activ: -1.3; Jurkat NFkB inh: 13.4; 697 NFkB inh: -19.3; CHOP UPR activ: 1.2

Results for Cc1ccc(C(=O)Nc2ccc3ncccc3c2)cc1 ?
XBP1 UPR activ: -8.1; Jurkat NFkB inh: -24.5; 697 NFkB inh: -181.3; CHOP UPR activ: -7.7

What do the screens show for `Cc1ccc2oc(=O)n(CCCOc3ccccc3C)c2c1`?
XBP1 UPR activ: 3.1; Jurkat NFkB inh: -3.3; 697 NFkB inh: -13.1; CHOP inhibitor: 81.7*; CHOP UPR activ: 0.7

Results for O=C(CC1C(=O)NCCN1CC1CCCCC1)NCCc1ccc(F)cc1 (stereo not given) ?
XBP1 UPR activ: 2.5; Jurkat NFkB inh: 5.3; 697 NFkB inh: -12.3; CHOP inhibitor: -4.5; CHOP UPR activ: -1.7

Results for O=C(N/N=C/c1c(O)ccc2ccccc12)c1[nH]ncc1Br ?
XBP1 UPR activ: 3.8; Jurkat NFkB inh: 48.5; 697 NFkB inh: -41.4; CHOP inhibitor: 77.9*; CHOP UPR activ: 2.4

How did CCN1C(=O)[C@H]2[C@H]3[C@H](O)[C@H](O)C/C(=N\OC[C@@H](C)[C@H](OCc4ccccc4)C(C)C)[C@@H]3CC[C@H]2C1=O do in these assays?
XBP1 UPR activ: -1.1; Jurkat NFkB inh: -0.5; 697 NFkB inh: -2.1; CHOP inhibitor: 47.9; CHOP UPR activ: -0.1

How did Cc1ccc(NNC(=O)C(O)(c2cccc(C(F)(F)F)c2)c2cccc(C(F)(F)F)c2)cc1 do in these assays?
XBP1 UPR activ: -1.4; Jurkat NFkB inh: 17.0; 697 NFkB inh: -20.4; CHOP inhibitor: 106.9*; CHOP UPR activ: -0.3

Results for COC(=O)c1sccc1NC(=O)C1CC2CCC1C2 (stereo not given) ?
XBP1 UPR activ: 0.4; Jurkat NFkB inh: -8.8; 697 NFkB inh: -4.1; CHOP inhibitor: 93.5*; CHOP UPR activ: -1.5

Results for COc1ccc(NC(=O)CN(c2ccc(C(C)C)cc2)S(=O)(=O)c2c(C)noc2C)cc1OC ?
XBP1 UPR activ: -0.6; Jurkat NFkB inh: -7.5; 697 NFkB inh: -20.2; CHOP inhibitor: 70.5*; CHOP UPR activ: 3.6

How did O=C(c1cccc(OCc2ccccc2)c1)N1CCOCC1 do in these assays?
XBP1 UPR activ: -0.7; Jurkat NFkB inh: -8.7; 697 NFkB inh: 11.4; CHOP inhibitor: 0.2; CHOP UPR activ: 1.1

Results for CC1CCN(Cc2nnnn2CCCC(=O)N(C)C(C)c2ccccn2)CC1 (stereo not given) ?
XBP1 UPR activ: -3.6; Jurkat NFkB inh: 2.2; 697 NFkB inh: -13.4; CHOP UPR activ: -0.4

How did Cc1occc1C(=O)N1CCN(c2ccc(Cl)c(Cl)c2)CC1 do in these assays?
XBP1 UPR activ: -1.1; Jurkat NFkB inh: 3.6; 697 NFkB inh: 14.5; CHOP inhibitor: 75.1*; CHOP UPR activ: 1.5

How did CCOc1ccccc1N/C=C/C(=O)C(C)(C)C do in these assays?
XBP1 UPR activ: -0.2; Jurkat NFkB inh: -5.8; 697 NFkB inh: 1.8; CHOP inhibitor: 74.0*; CHOP UPR activ: 0.0

How did COc1ccc(-c2noc(N3CCCC(C(=O)Nc4cc(F)ccc4F)C3)n2)cc1 (stereo not given) do in these assays?
XBP1 UPR activ: 0.1; Jurkat NFkB inh: -1.0; 697 NFkB inh: -82.9; CHOP UPR activ: 1.7

What do the screens show for `N/C(=N\c1nc2ccccc2o1)NC(=O)c1ccccc1`?
XBP1 UPR activ: 0.1; Jurkat NFkB inh: -78.9; 697 NFkB inh: -73.3; CHOP inhibitor: 85.1*; CHOP UPR activ: 4.9

What do the screens show for `Nc1nc(Nc2ccccc2)nc(NCc2ccco2)c1[N+](=O)[O-]`?
XBP1 UPR activ: 4.3; Jurkat NFkB inh: -22.6; 697 NFkB inh: -23.3; CHOP inhibitor: 85.9*; CHOP UPR activ: 1.6

Results for Cc1ccc(-c2cnc(C3CC3)o2)cc1S(=O)(=O)Nc1ccccc1 ?
XBP1 UPR activ: -8.0; Jurkat NFkB inh: 26.3; 697 NFkB inh: -40.3; CHOP UPR activ: 0.1

Results for Cc1ccc(N(CCC(=O)N2CCOCC2)S(=O)(=O)c2ccccc2)cc1 ?
XBP1 UPR activ: -1.3; Jurkat NFkB inh: -2.8; 697 NFkB inh: 12.2; CHOP UPR activ: 0.3

Results for COc1ccc(C)cc1S(=O)(=O)NC(C)c1cnn(-c2ccccn2)c1C (stereo not given) ?
XBP1 UPR activ: 1.3; Jurkat NFkB inh: -21.4; 697 NFkB inh: -5.9; CHOP UPR activ: 1.4

What do the screens show for `C=CCN(c1ccccc1)S(=O)(=O)c1cccc(C(=O)NCc2ccco2)c1`?
XBP1 UPR activ: -4.7; Jurkat NFkB inh: 3.4; 697 NFkB inh: -19.6; CHOP UPR activ: -0.3

Results for Cc1ccc(NC2=C(C(=O)c3ccccc3)N(C)S(=O)(=O)c3ccccc32)cc1 ?
XBP1 UPR activ: -2.8; Jurkat NFkB inh: 2.6; 697 NFkB inh: 3.5; CHOP inhibitor: 95.3*; CHOP UPR activ: 0.3

What do the screens show for `CCOc1ccc(-c2n[nH]c(C)c2-c2ccccc2OC)c(O)c1`?
XBP1 UPR activ: -3.1; Jurkat NFkB inh: 35.9; 697 NFkB inh: -12.8; CHOP inhibitor: 87.1*; CHOP UPR activ: -0.4

How did Cc1sc2nc(CN(C(=O)c3cccs3)C3CCCC3)[nH]c(=O)c2c1C do in these assays?
XBP1 UPR activ: -2.1; Jurkat NFkB inh: -3.5; 697 NFkB inh: -41.5; CHOP inhibitor: 53.7; CHOP UPR activ: -1.9

What do the screens show for `CCCNc1c(NS(=O)(=O)c2c(F)c(F)c(F)c(F)c2F)c(=O)oc2ccccc12`?
XBP1 UPR activ: -3.3; Jurkat NFkB inh: -2.1; 697 NFkB inh: 15.0; CHOP UPR activ: 0.8

How did O=C(NCCCn1ccnc1)c1cc2ccccc2oc1=O do in these assays?
XBP1 UPR activ: -0.6; Jurkat NFkB inh: 1.8; 697 NFkB inh: 12.5; CHOP inhibitor: 3.9; CHOP UPR activ: 2.2

Results for CCOc1ccccc1NC(=O)CCC(=O)Nc1ccccc1OCC ?
XBP1 UPR activ: 0.7; Jurkat NFkB inh: -3.5; 697 NFkB inh: -13.6; CHOP inhibitor: 15.8; CHOP UPR activ: -2.4

Results for COc1ccc(N2CCN(S(=O)(=O)c3ccc4c(c3)CCCC4)CC2)c([N+](=O)[O-])c1 ?
XBP1 UPR activ: -4.4; Jurkat NFkB inh: 13.9; 697 NFkB inh: -22.6; CHOP inhibitor: 71.4*; CHOP UPR activ: 5.6

What do the screens show for `CCOc1cccc(C(=O)NNC(=O)CCC(=O)O)c1`?
XBP1 UPR activ: -1.9; Jurkat NFkB inh: 15.5; 697 NFkB inh: 15.0; CHOP inhibitor: -5.4; CHOP UPR activ: 1.1

What do the screens show for `Cc1cccc(C(C)C)c1NC(=O)COC(=O)c1cccc(S(=O)(=O)N2CCc3ccccc3C2)c1`?
XBP1 UPR activ: -1.1; Jurkat NFkB inh: 17.6; 697 NFkB inh: -1.2; CHOP inhibitor: 85.3*; CHOP UPR activ: -0.2

Results for Cc1nn(C)c(Nc2ccc(Br)cc2)c1Br ?
XBP1 UPR activ: -1.3; Jurkat NFkB inh: 21.9; 697 NFkB inh: -13.6; CHOP inhibitor: 74.5*; CHOP UPR activ: 0.1
